Results: ChEMBL document CHEMBL3217744, “Non-iminosugar glucocerebrosidase small molecule chaperones” (Medchemcomm, 2012)
One block for each compound: values may come before it. Calls of active or inactive are those of the source. The calls are words filed in the database; no cut-off is given here.

How the values were obtained:
[1] = molecular target: T1, Lysosomal acid glucosylceramidase (Homo sapiens, UniProt P04062, N409S); assay: (§1) Inhibition of glucocerebrosidase N370S mutant in spleen homogenates of patient with Gaucher disease using resorufin-beta-D-glucopyranoside as substrate after 20 mins fluorescence assay; type: tissue-based
[2] = test system: T2, Lysosomal acid glucosylceramidase (Homo sapiens), P04062 [N409S]; assay: as §1; type: tissue-based
T2 sequence (whole entry): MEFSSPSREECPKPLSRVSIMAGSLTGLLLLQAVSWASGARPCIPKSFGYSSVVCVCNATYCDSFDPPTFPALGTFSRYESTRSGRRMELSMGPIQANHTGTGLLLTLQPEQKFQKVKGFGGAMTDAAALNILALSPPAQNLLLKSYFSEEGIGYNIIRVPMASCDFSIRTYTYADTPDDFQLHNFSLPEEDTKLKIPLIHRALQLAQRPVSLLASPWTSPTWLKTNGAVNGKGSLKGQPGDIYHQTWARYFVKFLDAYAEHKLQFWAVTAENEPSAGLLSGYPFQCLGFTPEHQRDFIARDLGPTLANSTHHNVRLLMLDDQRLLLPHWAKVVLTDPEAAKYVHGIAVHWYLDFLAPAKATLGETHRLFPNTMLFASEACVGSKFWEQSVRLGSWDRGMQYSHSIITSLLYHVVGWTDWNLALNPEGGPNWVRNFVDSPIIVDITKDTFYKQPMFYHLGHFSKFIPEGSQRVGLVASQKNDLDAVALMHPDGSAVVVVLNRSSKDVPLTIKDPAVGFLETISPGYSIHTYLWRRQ

[3] = molecular target: Somatostatin receptor type 4 (Homo sapiens, UniProt P31391); assay: Binding affinity to human SST4 receptor
Chain of Somatostatin receptor type 4 (P31391 whole entry): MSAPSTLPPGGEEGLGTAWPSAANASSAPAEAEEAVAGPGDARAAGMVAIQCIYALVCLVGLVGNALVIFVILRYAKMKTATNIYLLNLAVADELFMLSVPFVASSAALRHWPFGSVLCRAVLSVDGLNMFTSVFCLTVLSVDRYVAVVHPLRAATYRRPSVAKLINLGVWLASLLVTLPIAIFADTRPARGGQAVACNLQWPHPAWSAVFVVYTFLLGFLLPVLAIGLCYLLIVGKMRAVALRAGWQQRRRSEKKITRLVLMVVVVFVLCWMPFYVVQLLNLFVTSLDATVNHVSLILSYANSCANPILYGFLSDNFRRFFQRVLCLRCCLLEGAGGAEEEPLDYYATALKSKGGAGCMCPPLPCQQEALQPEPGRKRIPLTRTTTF

[4] = Plasma concentration in C57BL/6 mouse at 30 mg/kg, ip after 0.5 hrs; type: ADME, organism-based; design: dose 30 mg/kg, route intraperitoneal
How it was run: (§2)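 Male C57BL/6 mice (20-21 g), single IP dose of 30 mg/kg at 3 mg/mL, 10 mL/kg, in 5% DMAC/5% Solutol HS 15/90% 10 mM pH 7.4 phosphate buffer; n=3 per time point. Retro-orbital blood into K2EDTA under isoflurane, pre-dose to 24 h. Plasma protein-precipitated with acetonitrile containing testosterone internal standard; LC-MS/MS positive ESI MRM; calibration 1.00-10000 ng/mL.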

[5] = test system: T2, Lysosomal acid glucosylceramidase (Homo sapiens), P04062 [N409S]; assay: Induction of glucocerebrosidase N370S mutant translocation in fibroblasts of patient with Gaucher disease assessed as co-localization of LAMP-1 in lysosomes at 1 uM after 5 days by laser scanning confocal microscopic analysis
How it was run: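 Gaucher patient fibroblasts on chamber slides, treated 5 days with compound. Cells fixed in 3% paraformaldehyde and permeabilized with 0.1% Triton-X. Stained with anti-LAMP-1 (1:100) and anti-GCase R386 (1:500), then Alexa-488/555 secondaries and DAPI. Imaged by confocal laser scanning at identical laser settings; collapsed z-stacks.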

Mus musculus [6] = assay: Tmax in C57BL/6 mouse at 30 mg/kg, ip after 24 hrs; type: ADME, organism-based; design: dose 30 mg/kg, route intraperitoneal; details: in vivo; how it was run: as §2
[7] = Plasma concentration in C57BL/6 mouse at 30 mg/kg, ip after 8 hrs; type: ADME, organism-based; design: dose 30 mg/kg, route intraperitoneal; how it was run: as §2
Mus musculus [8] = assay: AUC (infinity) in C57BL/6 mouse at 30 mg/kg, ip after 24 hrs; type: ADME, organism-based, Plasma; design: time infinity, dose 30 mg/kg, route intraperitoneal; details: in vivo; how it was run: as §2
[9] = Plasma concentration in C57BL/6 mouse at 30 mg/kg, ip after 0.083 hrs; type: ADME, organism-based; design: dose 30 mg/kg, route intraperitoneal; how it was run: as §2
[10] = Plasma concentration in C57BL/6 mouse at 30 mg/kg, ip after 12 hrs; type: ADME, organism-based; design: dose 30 mg/kg, route intraperitoneal; how it was run: as §2
Mus musculus [11] = assay: Half life in C57BL/6 mouse at 30 mg/kg, ip after 24 hrs; type: ADME, organism-based; design: dose 30 mg/kg, route intraperitoneal; details: in vivo; how it was run: as §2
Mus musculus [12] = assay: AUClast in C57BL/6 mouse at 30 mg/kg, ip after 24 hrs; type: ADME, organism-based, Plasma; design: time < 24 hr, dose 30 mg/kg, route intraperitoneal; details: in vivo; how it was run: as §2
[13] = Plasma concentration in C57BL/6 mouse at 30 mg/kg, ip after 1 hr; type: ADME, organism-based; design: dose 30 mg/kg, route intraperitoneal; how it was run: as §2
Mus musculus [14] = assay: Cmax in C57BL/6 mouse at 30 mg/kg, ip after 24 hrs; type: ADME, organism-based; design: dose 30 mg/kg, route intraperitoneal; details: in vivo; how it was run: as §2
[15] = Plasma concentration in C57BL/6 mouse at 30 mg/kg, ip after 2 hrs; type: ADME, organism-based; design: dose 30 mg/kg, route intraperitoneal; how it was run: as §2
[16] = Plasma concentration in C57BL/6 mouse at 30 mg/kg, ip after 0.25 hrs; type: ADME, organism-based; design: dose 30 mg/kg, route intraperitoneal; how it was run: as §2
[17] = molecular target: T1, Lysosomal acid glucosylceramidase; assay: Inhibition of glucocerebrosidase N370S mutant in spleen homogenates of patient with Gaucher disease using resorufin-beta-D-glucopyranoside as substrate after 60 mins fluorescence assay; type: tissue-based
[18] = Plasma concentration in C57BL/6 mouse at 30 mg/kg, ip after 24 hrs; type: ADME, organism-based; design: dose 30 mg/kg, route intraperitoneal; how it was run: as §2
[19] = Plasma concentration in C57BL/6 mouse at 30 mg/kg, ip after 4 hrs; type: ADME, organism-based; design: dose 30 mg/kg, route intraperitoneal; how it was run: as §2

IC50 [1]: 2100 nM
Compound: S=C(NCCCc1c[nH]cn1)NCCN(Cc1ccc(Cl)c(Cl)c1)c1ccc(Br)cn1

IC50 [1]: 4000 nM
Compound: S=C(NCCCc1cnc[nH]1)NCCCN(Cc1ccc(Cl)cc1)c1cc(-c2ccccc2)ccn1

IC50 [1]: 2000 nM
Compound: S=C(NCCCc1cnc[nH]1)NCCCN(CCc1ccc(Cl)cc1)c1ccc(Br)cn1

IC50 [1]: 600 nM
Compound: O=C(NCCCc1c[nH]cn1)NCCCN(Cc1ccc(Cl)c(Cl)c1)c1ccc(Br)cn1

inhibition [2]: inactive
Compound: CCCCNC(=S)NCCCN(Cc1ccc(Cl)c(Cl)c1)c1ccc(Br)cn1

IC50 [1]: 18300 nM
Compound: S=C(NCCCN(Cc1ccc(Cl)c(Cl)c1)c1ccc(Br)cn1)NCCc1c[nH]cn1

Compound: CN(CCCN(Cc1ccc(Cl)cc1)c1ccc(Br)cn1)C(=S)NCCCc1cnc[nH]1
Ki [3]: 19 nM | IC50 [1]: 2800 nM

IC50 [1]: 7300 nM
Compound: S=C(NCCCc1c[nH]cn1)NCCCN(Cc1ccc(Cl)c(Cl)c1)c1ccccn1

Ki [3]: 690 nM | IC50 [1]: 46000 nM
Compound: S=C(NCCCNc1ccc(Br)cn1)NCCCc1c[nH]cn1

IC50 [1]: 5800 nM
Compound: S=C(NCCCc1c[nH]cn1)NCCCN(Cc1ccccc1)c1ccc(Br)cn1

IC50 [1]: 1300 nM
Compound: S=C(NCCCc1cnc[nH]1)NCCCN(Cc1ccc(Cl)cc1)c1ccc(-c2ccccc2)cn1

inhibition [2]: inactive
Compound: CC(=O)NCCCNC(=S)NCCCN(Cc1ccc(Cl)cc1)c1ccc(Br)cn1

Compound: S=C(NCCCc1c[nH]cn1)NCCCN(Cc1ccc(Cl)c(Cl)c1)c1ccc(Br)cn1
concentration at 0.5 h [4]: 4.84 µM | Activity [5]: Active | Tmax (Mus musculus [6]): 1 h | concentration at 8 h [7]: 1.35 µM | AUC (Mus musculus [8]): 20700 ng·h/mL | concentration at 0.083 h [9]: 3.03 µM | IC50 [1]: 600 nM | concentration at 12 h [10]: 0.2 µM | t1/2 (Mus musculus [11]): 2.57 h | AUClast (Mus musculus [12]): 20600 ng·h/mL | concentration at 1 h [13]: 6.39 µM | Cmax (Mus musculus [14]): 3553 ng/mL | concentration at 2 h [15]: 6.17 µM | concentration at 0.25 h [16]: 4.24 µM | IC50 [17]: 580 nM | concentration at 24 h [18]: 0.02 µM | concentration at 4 h [19]: 4.29 µM

Activity [5]: Active
Compound: OC[C@H]1CNC[C@@H](O)[C@@H]1O

Ki [3]: 26 nM | IC50 [1]: 18000 nM
Compound: CN(CCCc1cnc[nH]1)C(=S)NCCCN(Cc1ccc(Cl)cc1)c1ccc(Br)cn1

Ki [3]: 160 nM | Activity [5]: Active | IC50 [1]: 1300 nM
Compound: S=C(NCCCc1cnc[nH]1)NCCCN(Cc1ccc(Cl)cc1)c1ccc(Br)cc1

IC50 [1]: 1000 nM
Compound: O=C(NCCCc1cnc[nH]1)NCCCN(Cc1ccc(Cl)cc1)c1ccc(Br)cn1

IC50 [1]: 1200 nM
Compound: S=C(NCCCc1c[nH]cn1)NCCCN(Cc1ccc(Cl)cc1)c1ccc(Br)cn1

IC50 [1]: 45000 nM
Compound: NCCCNC(=S)NCCCN(Cc1ccc(Cl)cc1)c1ccc(Br)cn1

IC50 [1]: 8200 nM
Compound: CCCCN(CCCNC(=S)NCCCc1c[nH]cn1)c1ccc(Br)cn1

IC50 [1]: 800 nM
Compound: S=C(NCCCCN(Cc1ccc(Cl)cc1)c1ccc(Br)cn1)NCCCc1cnc[nH]1

IC50 [1]: 2800 nM
Compound: S=C(NCCCc1cnc[nH]1)NCCCN(CCc1ccccc1)c1ccc(Br)cn1
